Common to all, as to format: functional, cell-based
Assay [1] relates to RAW. Nature of the assay: Activation of mouse DN32 cells co-cultured with CD1d-transfected RAW cells assessed as IL-2 release at 100 ng/ml pulsed for 3 hrs and then fixed measured after 16 hrs by ELISA. The method in brief:
(§1)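 CD1d-transfected RAW cells were handled in one of two orders. In one, they were pulsed with 100 ng/ml lipid for 3 h, washed, then fixed with glutaraldehyde. In the other, they were fixed first, then pulsed for 3 h. 10^5 APC were co-cultured with 10^5 iNKT hybridoma cells for 16 h, and supernatant cytokines were measured by ELISA.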
A general note: An ELISA detects its analyte on a solid surface through an enzyme-linked reagent.

Assay [2] has as its system RAW. Briefly: Activation of mouse DN32 cells in co-cultured with CD1d-transfected RAW cells assessed as IL-2 release after 16 hrs by ELISA. The method in brief: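 Mouse iNKT hybridoma DN32 (5×10^4) co-cultured with 5×10^4 RAW cells, CD1d-transfected or untransfected, across a range of lipid concentrations; supernatant cytokines measured by ELISA at 16 h.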
Assay [3] in a line: Activation of human BM2a.3 cells co-cultured with CD1d-expressing U937 cells assessed as IFN-gamma release after 16 hrs by ELISA. To be noted: U-937. The method in brief: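 Human iNKT clone BM2a.3 (2.5×10^4) co-cultured with 2.5×10^4 U937 cells and a range of lipid concentrations; cytokines in culture supernatants measured by ELISA after 16 h.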
A further assay has as its system DN32. Nature of the assay: Activation of mouse DN32 cells in co-cultured with plate bound antigen presenting cell free CD1d-FC fusion protein assessed as IL-2 release after 16 hrs by ELISA. The method, boiled down:
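Plate-bound murine recombinant CD1d-Fc fusion protein loaded with lipid for 16 h, then washed; 5×10^4 iNKT hybridoma cells added per well, with no APC. Cytokines in culture supernatants measured by ELISA.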

In assay [4] the test system is RAW. Briefly: Activation of mouse DN32 cells co-cultured with CD1d-transfected RAW cells assessed as IL-2 release at 100 ng/ml fixed and then pulsed for 3 hrs measured after 16 hrs by ELISA. The method in brief: as §1

This note sets out measurements from ChEMBL document CHEMBL1153633, “Synthesis and biological activity of alpha-galactosyl ceramide KRN7000 and galactosyl (alpha1-->2) galactosyl ceramide” (Bioorg Med Chem Lett, 2009).

Structures are written as SMILES. Calls of active or inactive are those of the source. No cut-off for these calls is given here.

Consider `CCCCCCCCCCCCCCCCCCCCCCCCCC(=O)N[C@@H](CO[C@H]1O[C@H](CO)[C@H](O)[C@H](O)[C@H]1O[C@H]1O[C@H](CO)[C@H](O)[C@H](O)[C@H]1O)[C@H](O)[C@H](O)CCCCCCCCCCCCCC`, for which the result (with RAW [1]; in the assay on RAW [2]; in assay [3]) was Active. Moreover, the outcome in the assay with DN32 and in the assay with RAW [4] was inactive.

Take `CCCCCCCCCCCCCCCCCCCCCCCCCC(=O)N[C@@H](CO[C@H]1O[C@H](CO)[C@H](O)[C@H](O)[C@H]1O)[C@H](O)[C@H](O)CCCCCCCCCCCCCC`: the outcome (with RAW [1]; in the assay on RAW [2]; in assay [3]; in the assay on DN32; in the assay with RAW [4]) was Active.
